From the array DNA melting data of Ke et al. (doi:10.1101/2024.01.08.574731)

What was measured:
[1] = melting temperature; fluorescence melt of hairpins on a sequencing array, two-state fit, raised by 9.35 °C to match UV melts; conditions: sodium 0.088 M
Procedure, shortened: (§1)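 On a sequenced MiSeq flow cell, library hairpins with annealed Cy3 and quencher oligos were imaged for Cy3 fluorescence in 2.5 °C steps up to 60 °C, in 50 mM Na-HEPES pH 8.0, 25 mM NaCl. Normalisation used pre-quench Cy3 and control constructs. Bootstrapped two-state fits gave melting temperature and folding enthalpy, combined by inverse variance across four replicates and with fitted temperatures raised by 9.35 °C to match UV melts.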

[2] = folding enthalpy; higher = less favourable; fluorescence melt of hairpins on a sequencing array, two-state fit; conditions: sodium 0.088 M
Procedure, shortened: as §1

Sequence | Tm [1] | folding enthalpy [2]
GCACGTGGAAACACGCGC ((.((((....)))).)) | 57.5 °C | -38.4 kcal/mol
GATACCGAAAGGTACATC ((((((....)))..))) | 26.9 °C | -10.4 kcal/mol
GCGCCGCGAAAGCAGAGC ((.(.((....)).).)) | 66.7 °C | -27.8 kcal/mol
GATTTGGAAACAAATC ((((((....)))))) | 48.5 °C | -40.2 kcal/mol
GCCATCGAAAGATGTGGC ((((((....)))..))) | 46.6 °C | -23.4 kcal/mol
GAGGATGGAAACATTCTC (((.(((....))).))) | 42.6 °C | -25.5 kcal/mol
GTCATGGGAAACCATGAC (((((((....))))))) | 60.7 °C | -44.5 kcal/mol
GATCACGCTCGTGATC ((((((....)))))) | 60.9 °C | -45.5 kcal/mol
GGGCTGCGAAAGCAACCC (((.(((....))).))) | 60.2 °C | -38.9 kcal/mol
GCGTAGCGAAAGCTAAGC ((.((((....)))).)) | 58.5 °C | -16.1 kcal/mol
GATCACGCATGTGATC ((((((....)))))) | 67.3 °C | -43.1 kcal/mol
GGCCCCGAAAGGGTTGCC ((((((....)))..))) | 55.3 °C | -16.3 kcal/mol
GAAGACGAAAGTCCGTTC ((((((....)))..))) | 27.6 °C | -8.8 kcal/mol
GATCTTGGCGAAGATC ((((((....)))))) | 47 °C | -30.8 kcal/mol
GATCTACGGATAGATC ((((((....)))))) | 37.8 °C | -23.4 kcal/mol
GGAACACGAAAGTGATCC (((.(((....))).))) | 52.7 °C | -28.5 kcal/mol
GATCGTGCTTACGATC ((((((....)))))) | 56.4 °C | -38.4 kcal/mol
GATCTCTACCGAGATC ((((((....)))))) | 51.7 °C | -37.1 kcal/mol
GTCTGCGGAAACGTAGAC ((((.((....)).)))) | 53.2 °C | -37.8 kcal/mol
GGACCCGAAAGGGTTTCC ((((((....)))..))) | 37.1 °C | -8.05 kcal/mol
GATCCAGCCCTGGATC ((((((....)))))) | 54.1 °C | -48 kcal/mol
AACTCGAAAGAGTT (((((....))))) | 50.7 °C | -17.7 kcal/mol
GCGTTGGTACGC ((((....)))) | 51.3 °C | -20.9 kcal/mol

Sequence | Tm [1] | folding enthalpy [2]
GGAAGGGCGAAAGCCTCC (((..(((....)))))) | 41.1 °C | -11.2 kcal/mol
GCCACGGGAAACCGTGAC (.(((((....))))).) | 51.1 °C | -16.5 kcal/mol
GCAAAGGGAAACCCTTGC ((((.((....)).)))) | 46 °C | -29.5 kcal/mol
GACGTTGGAAACAATGTC (((.(((....))).))) | 48.4 °C | -37.3 kcal/mol
CGTGTCGGAAACGAGACG (((.(((....))).))) | 51.7 °C | -36 kcal/mol
CGGGCGGAAACGCGCCG ((((((....))).))) | 55.5 °C | -16.6 kcal/mol
GCGGACGAAAGTCAACGC ((((((....)))..))) | 54.3 °C | -42 kcal/mol
GCTGGATCGAAAGATAGC (((..(((....)))))) | 30.8 °C | -21 kcal/mol
GGAGTTGGAAACAACCCC ((.((((....)))).)) | 43.5 °C | -22.8 kcal/mol
GCACTGCGAAAGCATGC (((.(((....)))))) | 53.1 °C | -20.7 kcal/mol
GGTACAGGAAACTGTGCC ((.((((....)))).)) | 52.6 °C | -31.8 kcal/mol
GTTGTCCCGAAAGGGAAC (((..(((....)))))) | 50.4 °C | -20.7 kcal/mol
GTCAGCGAAAGCTAGAC ((((((....))).))) | 50.7 °C | -22.8 kcal/mol
GATCTAGTACTAGATC ((((((....)))))) | 48.7 °C | -51.4 kcal/mol
TCATGGAAACATGA (((((....))))) | 39.8 °C | -24.5 kcal/mol
GCTAAGCGAAAGCCTAGC ((((.((....)).)))) | 49.1 °C | -21.9 kcal/mol
GCCTATCGAAAGATCGGC (((.(((....))).))) | 49 °C | -41.7 kcal/mol
GACTCCGGAAACGGAACC (..((((....))))..) | 26.1 °C | -8.88 kcal/mol
GTTCGAGCGAAAGCTAAC (((..(((....)))))) | 24.6 °C | -7.3 kcal/mol
GTTACCGAAAGGTGAAAC ((((((....)))..))) | 27.5 °C | -9.44 kcal/mol
GATCGTTAAGACGATC ((((((....)))))) | 55.4 °C | -43.2 kcal/mol
GCCTGGCGAAAGCCACGC ((.((((....)))).)) | 49 °C | -16.9 kcal/mol
GGAGCTGGAAACAGCTTC (.(((((....))))).) | 53.1 °C | -26.4 kcal/mol
